From ChEMBL document CHEMBL1138178, “Identification of novel parasitic cysteine protease inhibitors by use of virtual screening. 2. The available chemical directory” (J Med Chem, 2006)
pIC50: −log10 of the molar value. Where a SMILES comes first, the peptide text is derived from it. The star is where a group is joined. Cbz = O=C(OCc1ccccc1)*; OBn = c1ccc(CO*)cc1

Tests used:
[1] = tested on: Plasmodium falciparum; experiment: Antimalarial activity against Plasmodium falciparum W2; format: functional, organism-based
Outline: (§1)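 Sorbitol-synchronized chloroquine-resistant W2 P. falciparum at 1% parasitemia, 2% hematocrit, RPMI-1640 with 10% human serum, 3% O2/6% CO2/91% N2; compounds from DMSO (max 0.1%) for 48 h; fixed in 1% formaldehyde 48 h, stained with 1 nM YOYO-1 in 0.1% Triton X-100; parasitemia by flow cytometry; IC50 from percent control parasitemia versus concentration.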

[2] = tested on: Leishmania donovani; experiment: Antileishmanial activity against Leishmania donovani promastigotes; format: functional, organism-based; details: for pIC50 / IC90: Leishmania donovani; for pIC50: read-out: IC50
[3] = tested on: Vero; experiment: Cytotoxicity against Vero cells up to 50 uM; format: functional, cell-based, Chlorocebus sabaeus
Outline: (§2)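 VERO monkey kidney fibroblast cells tested simultaneously with antileishmanial screen; cytotoxicity read by neutral red assay; IC50 computed from growth inhibition curve.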

[4] = tested on: Plasmodium falciparum; experiment: Antimalarial activity against Plasmodium falciparum W2 up to 20 uM; format: functional, organism-based; outline: as §1
[5] = tested on: Vero; experiment: Cytotoxicity against Vero cells; format: functional, cell-based; details: Chlorocebus sabaeus; outline: as §2
[6] = biological target: T1, Cysteine protease falcipain-3 (Plasmodium falciparum, UniProt Q9NBA7); experiment: Inhibition of falcipain3
T1 sequence (Q9NBA7 whole entry): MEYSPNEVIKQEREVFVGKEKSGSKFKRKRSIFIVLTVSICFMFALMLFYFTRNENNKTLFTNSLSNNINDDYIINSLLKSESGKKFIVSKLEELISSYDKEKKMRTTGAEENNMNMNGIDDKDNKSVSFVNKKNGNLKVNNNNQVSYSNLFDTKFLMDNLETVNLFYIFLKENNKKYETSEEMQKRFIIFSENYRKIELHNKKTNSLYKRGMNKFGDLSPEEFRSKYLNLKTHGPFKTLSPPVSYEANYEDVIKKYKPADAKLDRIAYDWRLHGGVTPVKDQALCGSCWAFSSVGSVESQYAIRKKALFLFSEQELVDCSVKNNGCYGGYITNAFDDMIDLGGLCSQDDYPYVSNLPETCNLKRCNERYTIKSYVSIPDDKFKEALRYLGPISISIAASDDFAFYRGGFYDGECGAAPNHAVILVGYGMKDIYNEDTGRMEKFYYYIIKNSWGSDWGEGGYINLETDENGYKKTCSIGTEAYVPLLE

[7] = biological target: T2, Falcipain 2 (Plasmodium falciparum, UniProt Q9N6S8); experiment: Inhibition of falcipain2
T2 sequence (Q9N6S8 whole entry): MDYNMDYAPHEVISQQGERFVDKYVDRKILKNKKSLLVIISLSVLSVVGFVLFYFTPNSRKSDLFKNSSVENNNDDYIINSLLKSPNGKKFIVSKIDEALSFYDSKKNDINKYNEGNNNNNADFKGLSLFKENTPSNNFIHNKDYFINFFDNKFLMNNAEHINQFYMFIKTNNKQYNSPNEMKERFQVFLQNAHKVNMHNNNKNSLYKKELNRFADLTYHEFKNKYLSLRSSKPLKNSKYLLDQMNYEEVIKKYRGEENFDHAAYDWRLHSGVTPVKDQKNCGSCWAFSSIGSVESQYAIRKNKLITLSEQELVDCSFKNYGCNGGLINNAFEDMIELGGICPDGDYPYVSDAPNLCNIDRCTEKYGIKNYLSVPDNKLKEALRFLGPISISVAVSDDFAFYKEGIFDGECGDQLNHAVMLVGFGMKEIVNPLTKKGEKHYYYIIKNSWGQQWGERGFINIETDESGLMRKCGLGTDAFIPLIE

[8] = biological target: T3, Cysteine protease (Leishmania donovani, UniProt Q95WR6); experiment: Inhibition of Leishmania donovani cysteine protease
T3 sequence (Q95WR6 whole entry): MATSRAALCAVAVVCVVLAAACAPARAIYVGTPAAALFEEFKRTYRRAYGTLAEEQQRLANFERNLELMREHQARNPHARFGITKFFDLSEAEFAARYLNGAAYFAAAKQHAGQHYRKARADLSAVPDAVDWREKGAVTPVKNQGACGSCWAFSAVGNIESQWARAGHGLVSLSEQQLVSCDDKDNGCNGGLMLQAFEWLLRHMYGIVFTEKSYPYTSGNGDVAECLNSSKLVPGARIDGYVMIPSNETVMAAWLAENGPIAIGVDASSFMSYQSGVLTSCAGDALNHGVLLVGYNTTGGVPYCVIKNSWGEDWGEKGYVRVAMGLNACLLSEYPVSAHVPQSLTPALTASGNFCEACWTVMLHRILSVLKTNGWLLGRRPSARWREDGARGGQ
Outline: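 Major cysteine protease purified from L. donovani promastigotes on Con A Sepharose; buffer 100 mM sodium acetate pH 5.5, 10 mM DTT, 0.1% Triton X-100, 1 mM EDTA; enzyme preincubated with compounds (DMSO stock) 10 min at 37 °C; Z-Phe-Arg-AMC at 10 µM final; 30 min at 37 °C; released AMC read fluorometrically.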

Row | Compound | pIC50 [1] | pIC50 [6] | pIC50 [7] | also measured
1 | COc1ccc(-c2cncc(-c3cc(NCCCn4ccnc4)nc(C)n3)c2)cc1 | 5.55 |  |  | 
2 | Cn1c(CSc2ccnc3cc(Cl)ccc23)nnc1SCC(=O)N1CCOCC1 | 4.70 |  |  | IC50 [2]: Not Active; IC50 [3]: Non-toxic
3 | Cn1c(CSCC(=O)Nc2ccccc2)nnc1SCC(=O)Nc1cccc(Cl)c1 | 4.78 |  |  | IC50 [2]: Not Active; IC50 [3]: Non-toxic
4 | CCOC(=O)C1CCN(S(=O)(=O)c2ccc(CNC(=O)c3ccccc3)s2)CC1 |  |  |  | IC50 [4]: Not Active; pIC50 [2]: 4.30; IC50 [3]: Non-toxic
5 | c1ccc(-c2nc(NCCCn3ccnc3)cc(-c3ccncc3)n2)cc1 | 6.89 |  |  | IC90 [2]: 98.2 µM; pIC50 [2]: 4.30; IC50 [3]: Non-toxic
6 | c1ccc(-c2nc(NCCCn3ccnc3)cc(-c3cccnc3)n2)cc1 | 6.03 |  |  | pIC50 [5]: 4.39; IC90 [2]: 56.1 µM; pIC50 [2]: 4.90
7 | O=S(=O)(c1ccc(-c2ccc(S(=O)(=O)N3CCOCC3)s2)s1)N1CCOCC1 |  | 4.42 | 5.27 | 
8 | COc1ccc(-c2cncc(-c3cc(NCc4ccco4)nc(C)n3)c2)cc1 | 4.94 |  |  | IC50 [2]: Not Active; IC50 [3]: Non-toxic
9 | O=S(=O)(c1ccc2c(c1)C(=NO)c1cc(S(=O)(=O)N3CCOCC3)ccc1-2)N1CCOCC1 | 5.22 |  |  | IC90 [2]: 81 µM; pIC50 [2]: 4.28; IC50 [3]: Non-toxic
10 | COC(=O)c1sccc1NC(=O)CSCc1ccc(Cl)cc1 |  |  |  | IC50 [4]: Not Active; pIC50 [2]: 4.35; IC50 [3]: Non-toxic
11 | Cc1cccc(NC(=O)Cn2c(O)c(/N=N/C(=O)C(=O)NCc3ccccc3)c3ccccc32)c1 |  | < 4.30 | 5.80 | 
12 | Cc1ccc(S(=O)(=O)N(C)C)cc1NS(=O)(=O)c1ccc(-c2ccon2)s1 |  | < 4.30 | 5.54 | 
13 | CCCc1cc(O)nc(SCC(=O)NCCSCc2ccco2)n1 |  | < 4.30 | 5.34 | 
14 | Cn1c(O)c(/N=N/C(=O)CCCCC(=O)/N=N/c2c(O)n(C)c3ccccc23)c2ccccc21 |  | < 4.30 | 5.19 | 
15 | O=C(Cn1nnc(-c2ccccc2)n1)NNC=NOCc1c(F)cccc1Cl |  | 4.41 | 4.97 | 
16 | O=C(CS(=O)(=O)c1ccc(Cl)cc1)NCCS(=O)(=O)c1ccccc1 |  |  |  | pIC50 [8]: 4.60
17 | O=C(N[C@@H](COCc1ccccc1)C(=O)ON1C(=O)CCC1=O)OCc1ccccc1 |  |  |  | pIC50 [8]: 4.63
18 | CCCS(=O)(=O)c1cscc1NC(=O)CSCCS(=O)(=O)c1ccc(Cl)cc1 |  | < 4.30 | 5.47 | 
19 | COc1ccc(-c2ccnc(SCC(=O)NCCSCc3ccco3)n2)cc1 |  |  |  | IC50 [4]: Not Active; pIC50 [2]: 4.10; IC50 [3]: Non-toxic
20 | Brc1cncc(-c2cc(NCCCn3ccnc3)nc(-c3ccccc3)n2)c1 | 6.36 |  |  | pIC50 [5]: 4.49; IC90 [2]: 15.4 µM; pIC50 [2]: 5.11
21 | N=C(CS(=O)(=O)Cc1ccc(F)cc1)NOC(=O)c1cccs1 |  | < 4.30 | 4.30 | 
22 | O=C(CCSSCCC(=O)NCc1ccccc1)NCc1ccccc1 |  | 4.73 | 4.82 | 
23 | Cc1nc(NCCCn2ccnc2)cc(-c2cncc(-c3ccc(F)cc3)c2)n1 | 5.59 |  |  | pIC50 [5]: 4.39; IC90 [2]: 85 µM; pIC50 [2]: 4.39

Row | Compound | pIC50 [1] | pIC50 [6] | pIC50 [7] | also measured
24 | O=C(CSc1nnc(O)n1Cc1ccco1)c1ccc2c(c1)OCCO2 |  | < 4.30 | 4.28 | 
25 | Cc1csc(Cn2nc(CC(=O)N/N=C/c3ccccc3)c3ccccc3c2=O)n1 |  | < 4.30 | 4.27 | 
26 | COC(=O)c1ccsc1NC(=O)CN1CCN(S(=O)(=O)c2ccc(Cl)cc2)CC1 |  | 4.31 | 4.84 | 
27 | Cn1c(CSCC(=O)Nc2ccccc2)nnc1SCC(=O)Nc1ccccc1 | 4.70 |  |  | IC50 [2]: Not Active; IC50 [3]: Non-toxic
28 | Cc1ccc(S(=O)(=O)NC(=O)NCC2CCN(S(=O)(=O)c3ccccc3)CC2)cc1 |  | 4.47 | 4.72 | 
29 | Cc1nc(C)nc(N(CCS(=O)(=O)c2ccccc2)CCS(=O)(=O)c2ccccc2)n1 |  | < 4.30 | 4.88 | 
30 | O=S(=O)(NCCSCc1ccco1)c1cc(S(=O)(=O)c2ccccc2)cs1 |  |  |  | IC50 [4]: Not Active; pIC50 [2]: 4.27; IC50 [3]: Non-toxic
31 | O=S(=O)(NCc1ccco1)c1ccc2c(c1)Cc1cc(S(=O)(=O)NCc3ccco3)ccc1-2 |  | 4.94 | 5.85 | 
32 | CSc1cc(CSc2ccc(Cl)cc2)nc(-c2ccccn2)n1 | 4.70 |  |  | IC90 [2]: 106 µM; pIC50 [2]: 4.30; IC50 [3]: Non-toxic
33 | O=C(COCC(=O)N/N=C/CCc1ccccc1)N/N=C/CCc1ccccc1 | 5.41 |  |  | IC50 [2]: Not Active; IC50 [3]: Non-toxic
34 | O=C(CSc1nc2ccccc2o1)NCCSCc1ccco1 |  |  |  | pIC50 [8]: 4.37
35 | O=S(=O)(Cc1ccc(Cl)cc1)Cc1nc(-c2ccsc2)no1 |  | 4.25 | 4.32 | 
36 | COC(=O)c1sccc1NC(=O)CC(=O)Nc1ccsc1C(=O)OC |  | < 4.30 | 4.98 | 
37 | C[C@@H](C(=O)NCCS(=O)(=O)c1ccc(Br)cc1)S(=O)(=O)c1ccccc1 | 5.02 |  |  | pIC50 [5]: 4.32; IC50 [2]: Not Active
38 | O=C(CSCc1c(F)cccc1Cl)NCCSCc1ccco1 | < 5.60 |  |  | pIC50 [2]: 3.97; IC50 [3]: Non-toxic
39 | O=C(NCc1ccncc1)c1ccc(-c2cnn(Cc3ccccc3)c2)nc1 | 4.70 |  |  | 
40 | CCOC(=O)c1c2cc(OCC(=O)NCc3ccco3)ccc2n2ccccc12 | 5.02 | 4.51 | 4.86 | 
41 | O=C(CNC(=O)OCc1ccccc1)N[C@@H](Cc1ccccc1)C(=O)OCc1ccccc1 (Cbz-Gly-Phe-OBn) |  |  |  | pIC50 [8]: 4.50
42 | C[C@@H]1[C@H](O)[C@@H](C)/C=C/C=C/C=C/C=C/C=C/C=C/C=C/[C@H](O[C@@H]2O[C@H](C)[C@@H](O)[C@H](N)[C@@H]2O)C[C@@H]2O[C@](O)(C[C@@H](O)C[C@@H](O)[C@H](O)CC[C@@H](O)C[C@@H](O)CC(=O)O[C@H]1C)C[C@H](O)[C@H]2C(=O)O [AMPHOTERICIN B] |  |  |  | IC90 [2]: 0.3 µM; pIC50 [2]: 7.40
43 | C[C@@H]1CC[C@H]2[C@@H](C)C(=O)O[C@@H]3O[C@@]4(C)CC[C@@H]1[C@]32OO4 [ARTEMISININ] | 8.10 |  |  | 
44 | CC(C)C[C@H](NC(=O)[C@H]1O[C@@H]1C(=O)O)C(=O)NCCCCN=C(N)N [E-64] |  | 7.12 |  | 
45 | CC(=O)N[C@@H](CC(C)C)C(=O)N[C@@H](CC(C)C)C(=O)N[C@H](C=O)CCCNC(=N)N [LEUPEPTIN] |  |  |  | pIC50 [8]: 8.00
46 | N=C(N)c1ccc(OCCCCCOc2ccc(C(=N)N)cc2)cc1 [PENTAMIDINE] |  |  |  | IC90 [2]: 8.3 µM; pIC50 [2]: 5.60
